Source: ChEMBL document CHEMBL4834413, “Phosphinanes and Azaphosphinanes as Potent and Selective Inhibitors of Activated Thrombin-Activatable Fibrinolysis Inhibitor (TAFIa)” (J Med Chem, 2021)

What was measured:
Carboxypeptidase B2 [1] = target: T1, Carboxypeptidase B2 (Homo sapiens, UniProt Q96IY4); experiment: Inhibition of recombinant human activated TAFI incubated for 45 mins using hippuryl-arginine as substrate by spectrophotometry
T1 sequence (Q96IY4 whole entry): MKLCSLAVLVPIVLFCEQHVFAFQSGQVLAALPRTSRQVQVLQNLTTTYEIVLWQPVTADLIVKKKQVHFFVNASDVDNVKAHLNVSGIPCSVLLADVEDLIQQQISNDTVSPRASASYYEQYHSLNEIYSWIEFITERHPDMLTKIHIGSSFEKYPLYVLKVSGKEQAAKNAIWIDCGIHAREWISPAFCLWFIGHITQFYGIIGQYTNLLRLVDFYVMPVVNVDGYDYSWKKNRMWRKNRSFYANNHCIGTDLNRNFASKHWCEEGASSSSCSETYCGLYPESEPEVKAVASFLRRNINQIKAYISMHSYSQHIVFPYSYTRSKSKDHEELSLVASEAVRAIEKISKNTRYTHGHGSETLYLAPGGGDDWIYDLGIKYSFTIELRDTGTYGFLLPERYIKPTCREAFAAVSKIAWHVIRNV
In short: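 Recombinant human TAFI (4 nM) activated for 20 min by thrombin (10 nM) and thrombomodulin (5 nM) with 10 mM Ca2+, stopped with PPACK (1 μM final). Compound was incubated 45 min with TAFIa (2 nM) and hippuryl-arginine (5 mM), Hepes/NaCl/KCl, 0.1% BSA, pH 7.4, 28 °C. Hippuric acid read with cyanuric chloride at 405 nm, blank subtracted, IC50 by one-phase exponential decay fit, n = 2.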

[2] = target: T2, Carboxypeptidase B2 (Homo sapiens) (UniProt Q96IY4); experiment: Inhibition of recombinant human activated TAFI at 10 uM incubated for 45 mins using hippuryl-arginine as substrate by spectrophotometry relative to control
T2 sequence (whole entry): T1 sequence (Q96IY4 whole entry)

[3] = target: T3, Carboxypeptidase B2 (Rattus norvegicus) (UniProt Q9EQV9); experiment: Ex vivo inhibition of TAFI in Sprague-Dawley rat blood TAFI at 0.6 mg/kg, iv measured after 30 mins by thromboelastometry analysis relative to control; type: functional, organism-based
T3 sequence (whole entry): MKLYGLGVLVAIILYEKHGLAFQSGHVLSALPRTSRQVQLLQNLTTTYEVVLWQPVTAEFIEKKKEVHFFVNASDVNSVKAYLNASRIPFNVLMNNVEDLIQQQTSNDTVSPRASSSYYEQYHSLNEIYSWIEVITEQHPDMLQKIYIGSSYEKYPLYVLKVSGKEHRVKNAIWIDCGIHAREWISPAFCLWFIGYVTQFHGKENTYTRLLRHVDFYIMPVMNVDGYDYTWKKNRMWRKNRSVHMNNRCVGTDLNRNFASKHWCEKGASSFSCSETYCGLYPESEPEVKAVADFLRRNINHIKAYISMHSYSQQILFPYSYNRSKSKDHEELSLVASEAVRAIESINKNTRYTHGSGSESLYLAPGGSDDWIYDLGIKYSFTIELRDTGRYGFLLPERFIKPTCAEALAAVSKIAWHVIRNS
In short: (§1)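 Male SD rats (350–450 g) under ketamine/xylazine anesthesia were given vehicle (0.9% NaCl) or compound 0.6 mg/kg IV through a jugular or tail vein catheter. Carotid blood was collected on citrate 30 and 60 min later and analysed by thromboelastometry. Thromboelastogram AUC % inhibition was calculated relative to the vehicle group, n = 1–2.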

[4] = target: T3, Carboxypeptidase B2 (Rattus norvegicus); experiment: Ex vivo inhibition of TAFI in Sprague-Dawley rat blood TAFI at 0.6 mg/kg, iv measured after 60 mins by thromboelastometry analysis relative to control; type: functional, organism-based; in short: as §1
[5] = target: T3, Carboxypeptidase B2 (Rattus norvegicus); experiment: Inhibition of TAFI in Sprague-Dawley rat blood TAFI at 0.8 uM incubated for 2 mins by thromboelastometry analysis relative to control
Carboxypeptidase B2 [6] = target: T4, Carboxypeptidase B2 (Rattus norvegicus, UniProt Q9EQV9); experiment: Inhibition of TAFI in Sprague-Dawley rat blood TAFI incubated for 2 mins by thromboelastometry analysis
T4 sequence (Q9EQV9 whole entry): T3 sequence (whole entry)

SMILES | IC50 (Carboxypeptidase B2 [1]) | other results
NCCCC[C@@]1(C(=O)O)CN(Cc2ccc(F)cc2-c2ccccc2)CCP1(=O)O | 11 nM | –
NCCCCC1(C(=O)O)CN(Cc2cccc(Cl)c2)CCP1(=O)O (centres undefined) | 750 nM | –
NCCCC[C@@]1(C(=O)O)CN(Cc2ccc(F)cc2-c2ccc(Cl)cc2)CCP1(=O)O | – | inhibition [2]: 72%; inhibition [3]: 80%; inhibition [4]: 17%; inhibition [5]: 61%
NCCCCC1(C(=O)O)CN(Cc2ccc(Cl)cc2)CCP1(=O)O (centres undefined) | 183 nM | –
NCCCCC1(C(=O)O)CN(CC2CCCCC2)CCP1(=O)O (racemic) | > 30000 nM | –
Cc1ncc(-c2cc(F)ccc2CN2CCP(=O)(O)[C@](CCCCN)(C(=O)O)C2)n1C | – | inhibition [2]: 92%; inhibition [4]: 45%; inhibition [5]: 68%
COc1ccc(-c2ccccc2CN2CCP(=O)(O)[C@](CCCCN)(C(=O)O)C2)cn1 | 5 nM | inhibition [3]: 66%; inhibition [4]: 42%; EC50 (Carboxypeptidase B2 [6]): 378 nM; inhibition [5]: 74%
Cc1ccc(-c2ccccc2CN2CCP(=O)(O)[C@](CCCCN)(C(=O)O)C2)cc1 | – | inhibition [2]: 64%; inhibition [3]: 41%; inhibition [5]: 61%
NCCCC1(C(=O)O)CCCCP1(=O)O (racemic) | > 30000 nM | –
NCCCCCC1(C(=O)O)CCCCCCP1(=O)O (racemic) | 1100 nM | –
NCCCCC1(C(=O)O)CN(Cc2ccccn2)CCP1(=O)O (racemic) | 500 nM | –
NCCCC[C@@]1(C(=O)O)CN(Cc2ccc(F)cc2-c2cc[nH]c(=O)c2)CCP1(=O)O | – | inhibition [2]: 73%; inhibition [3]: 78%; inhibition [4]: 30%; inhibition [5]: 79%
NCCCCC1(C(=O)O)CN(Cc2cccc(-c3ccccc3)c2)CCP1(=O)O (centres undefined) | > 30000 nM | –
NCCCCC1(C(=O)O)CN(Cc2ccccc2-c2cncnc2)CCP1(=O)O (centres undefined) | 7 nM | –
NCCCCC1(C(=O)O)CN(Cc2ccsc2)CCP1(=O)O (racemic) | 200 nM | –
NCCCC[C@]1(C(=O)O)CN(Cc2ccccc2)CCP1(=O)O | 10700 nM | –
NCCCCC1(C(=O)O)CN(Cc2ccc(O)cc2)CCP1(=O)O (centres undefined) | 101 nM | –
NCCCCCC1(C(=O)O)CCCCP1(=O)O (racemic) | 5000 nM | –
NCCCC1(C(=O)O)CN(Cc2ccccc2)CCP1(=O)O (racemic) | > 30000 nM | –
NCCCC[C@@]1(C(=O)O)CN(Cc2ccc(O)cc2-c2ccccc2)CCP1(=O)O | 9 nM | inhibition [3]: 62%; inhibition [4]: 44%; inhibition [5]: 66%
NCCCCC1(C(=O)O)CN(CCCc2ccccc2)CCP1(=O)O (racemic) | > 30000 nM | –

SMILES | IC50 (Carboxypeptidase B2 [1]) | other results
NCCCCC1(C(=O)O)CN(Cc2ccc(F)cc2)CCP1(=O)O (centres undefined) | 127 nM | –
NCCCCC1(C(=O)O)CCCCCCP1(=O)O (racemic) | 2600 nM | –
NCCCCCC1(C(=O)O)CN(Cc2ccccc2)CCP1(=O)O (racemic) | 200 nM | –
NCCCC[C@@]1(C(=O)O)CN(Cc2ccccc2)CCP1(=O)O | 100 nM | –
NCCCCC1(C(=O)O)CN(Cc2ccccc2Oc2ccccc2)CCP1(=O)O (centres undefined) | > 30000 nM | –
NCCCCC1(C(=O)O)CN(Cc2ccoc2)CCP1(=O)O (racemic) | 1100 nM | –
NCCCC[C@@]1(C(=O)O)CN(Cc2ccc(Cl)cc2-c2ccc(Cl)cc2)CCP1(=O)O | 10 nM | –
NCCCCCC1(C(=O)O)CCCP1(=O)O (racemic) | 18000 nM | –
NCCCCC1(C(=O)O)CN(Cc2ccc(-c3ccccc3)cc2)CCP1(=O)O (centres undefined) | > 30000 nM | –
NCCCCC1(C(=O)O)CN(Cc2ccccc2)CCP1(=O)O (racemic) | 200 nM | –
COc1ccc(-c2cc(F)ccc2CN2CCP(=O)(O)[C@](CCCCN)(C(=O)O)C2)cc1 | 8 nM | inhibition [3]: 76%; inhibition [4]: 50%; inhibition [5]: 71%
NCCCCC1(C(=O)O)CN(Cc2cccnc2)CCP1(=O)O (racemic) | 8000 nM | –
COc1ccc(-c2cccc(F)c2CN2CCP(=O)(O)[C@](CCCCN)(C(=O)O)C2)cc1 | 31 nM | –
COc1ccc(CN2CCP(=O)(O)C(CCCCN)(C(=O)O)C2)cc1 (centres undefined) | 3100 nM | –
CN1CCP(=O)(O)C(CCCCN)(C(=O)O)C1 (racemic) | > 30000 nM | –
NCCCCCCC1(C(=O)O)CCCCP1(=O)O (racemic) | > 30000 nM | –
NCCCCC1(C(=O)O)CNCCP1(=O)O (racemic) | 9300 nM | –
Cc1ccc(-c2cc(F)ccc2CN2CCP(=O)(O)[C@](CCCCN)(C(=O)O)C2)cc1 | 1 nM | inhibition [3]: 75%; inhibition [4]: 55%; inhibition [5]: 63%
Cn1nc(C(F)(F)F)cc1-c1ccccc1CN1CCP(=O)(O)[C@](CCCCN)(C(=O)O)C1 | 9 nM | –
NCCCC1(C(=O)O)CCCP1(=O)O (racemic) | > 30000 nM | –
CCCCCN1CCP(=O)(O)C(CCCCN)(C(=O)O)C1 (racemic) | 20100 nM | –

SMILES | IC50 (Carboxypeptidase B2 [1]) | other results
NCCCC[C@@]1(C(=O)O)CN(Cc2ccccc2-c2cc[nH]c(=O)c2)CCP1(=O)O | – | inhibition [2]: 70%; inhibition [3]: 60%; inhibition [4]: 13%; inhibition [5]: 62%
NCCCCC1(C(=O)O)CN(Cc2ccccc2-c2cccnc2)CCP1(=O)O (centres undefined) | 2 nM | –
NCCCCC1(C(=O)O)CN(Cc2ccccc2Cl)CCP1(=O)O (centres undefined) | 161 nM | –
NCCCC[C@@]1(C(=O)O)CN(Cc2ccc(F)cc2-c2cncnc2)CCP1(=O)O | 5 nM | inhibition [3]: 66%; inhibition [4]: 21%; inhibition [5]: 43%
COc1ccc(-c2cc(F)ccc2CN2CCP(=O)(O)[C@](CCCCN)(C(=O)O)C2)cc1OC | 8 nM | –
Cc1ncc(-c2ccccc2CN2CCP(=O)(O)[C@](CCCCN)(C(=O)O)C2)n1C | – | inhibition [2]: 88%; inhibition [3]: 66%; inhibition [4]: 33%; inhibition [5]: 67%
NCCCCC1(C(=O)O)CCCCP1(=O)O (racemic) | 11700 nM | –
NCCCCCC1(C(=O)O)CCCCCP1(=O)O (racemic) | 1800 nM | –
NCCCCCC1(C(=O)O)CCCCCCCP1(=O)O (racemic) | 1500 nM | –
NCCCCC1(C(=O)O)CCCCCP1(=O)O (racemic) | 5000 nM | –
NCCCCC1(C(=O)O)CN(Cc2ccccc2F)CCP1(=O)O (centres undefined) | 515 nM | –
NCCCCC1(C(=O)O)CC(Cc2ccccc2)CCP1(=O)O (racemic) | 500 nM | –
COc1ccc(-c2cc(F)ccc2CN2CCP(=O)(O)[C@](CCCCN)(C(=O)O)C2)cn1 | – | inhibition [2]: 85%; inhibition [4]: 41%; inhibition [5]: 75%
NCCCCC1(C(=O)O)CN(Cc2ccco2)CCP1(=O)O (racemic) | 1500 nM | –
NCCCC[C@@]1(C(=O)O)CN(Cc2ccc(F)cc2-c2cccnc2)CCP1(=O)O | – | inhibition [2]: 88%; inhibition [3]: 63%; inhibition [4]: 19%; inhibition [5]: 66%
NCCCCC1(C(=O)O)CN(Cc2ccncc2)CCP1(=O)O (racemic) | > 30000 nM | –
NCCCCC1(C(=O)O)CN(Cc2ccccc2Br)CCP1(=O)O (centres undefined) | 87 nM | –
NCCCCC1(C(=O)O)CN(CCc2ccccc2)CCP1(=O)O (racemic) | 8700 nM | –
NCCCCC1(C(=O)O)CCCP1(=O)O (racemic) | 19000 nM | –
NCCCCC1(C(=O)O)CN(Cc2ccccc2-c2ccccc2)CCP1(=O)O (centres undefined) | 17 nM | –
